In series [1] the target is Voltage-gated inwardly rectifying potassium channel KCNH2 (Homo sapiens, UniProt Q12809). The experiment in a line: Inhibition of human ERG.
Series [2] is described as follows: Inhibition of Cytochrome P450. In kind it is ADME.
Series [3] in a line: Inhibition of LPA-induced proliferation of HLF incubated for 1 hr prior to LPA-challenge measured after 48 hrs by BrdU incorporation assay. The note with it: Homo sapiens.
Series [4] concerns the target T1, Lysophosphatidic acid receptor 1 (Homo sapiens, UniProt Q92633). The experiment in a line: Antagonist activity at human recombinant LPA1 expressed in chem-1 cells assessed as inhibition of LPA-induced intracellular calcium mobilization incubated for 30 mins prior to LPA-challenge measured over 100 secs by FLIPR assay. In kind it is functional, cell-based. In outline:
(§1)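 Calcium-optimized Chem-1 cells stably expressing human LPA1 or LPA3 (parental line with ionomycin as counterscreen), seeded 10,000/well the day before. Calcium-4 dye in HBSS/20 mM HEPES/2.5 mM probenecid loaded 30 min at 37 °C; compound added, 30 min at room temperature in the dark; LPA (18:1) 1 μM final. Peak fluorescence read over 100 s; IC50 from 10-concentration 4-parameter logistic fit, mean of at least three runs.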
In general terms: A change in cytosolic calcium serves as a functional read-out for many receptors and channels.

Series [5] concerns the target T2, Lysophosphatidic acid receptor 3 (Homo sapiens) (UniProt Q9UBY5).
T2 sequence (whole entry): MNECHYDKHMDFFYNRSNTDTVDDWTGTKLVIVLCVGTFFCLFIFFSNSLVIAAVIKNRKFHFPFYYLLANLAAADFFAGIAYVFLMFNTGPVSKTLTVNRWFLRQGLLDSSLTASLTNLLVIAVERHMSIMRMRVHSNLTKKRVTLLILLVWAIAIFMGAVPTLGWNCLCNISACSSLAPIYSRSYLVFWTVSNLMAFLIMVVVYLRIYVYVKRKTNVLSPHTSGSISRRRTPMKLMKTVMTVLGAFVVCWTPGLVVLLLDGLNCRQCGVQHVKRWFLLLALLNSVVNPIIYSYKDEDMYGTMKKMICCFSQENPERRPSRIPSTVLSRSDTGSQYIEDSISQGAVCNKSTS
Nature of the series: Antagonist activity at human recombinant LPA3 expressed in chem-1 cells assessed as inhibition of LPA-induced intracellular calcium mobilization at 30 uM incubated for 30 mins prior to LPA-challenge measured over 100 secs by FLIPR assay. In kind it is functional, cell-based. In outline:
as §1

Series [6] addresses T1, Lysophosphatidic acid receptor 1. The experiment in a line: Antagonist activity at human recombinant LPA1 expressed in chem-1 cells assessed as inhibition of LPA-induced intracellular calcium mobilization at 30 uM incubated for 30 mins prior to LPA-challenge measured over 100 secs by FLIPR assay. In kind it is functional, cell-based. In outline:
as §1

Series [7] concerns the target T3, Lysophosphatidic acid receptor 3 (Homo sapiens, UniProt Q9UBY5).
T3 sequence (Q9UBY5 whole entry): T2 sequence (whole entry)
Nature of the series: Antagonist activity at human recombinant LPA3 expressed in chem-1 cells assessed as inhibition of LPA-induced intracellular calcium mobilization incubated for 30 mins prior to LPA-challenge measured over 100 secs by FLIPR assay. In kind it is functional, cell-based. In outline: as §1

The subject of the next series is Mus musculus. Nature of the series: Antifibrosis activity in C57BL6/J mouse assessed as inhibition of LPA-stimulated histamine release at 100 mg/kg, po dosed 2 hrs prior to LPA-challenge by ELISA. It is filed as functional, organism-based. Set-up: dose 100 mg/kg. In outline: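 Male C57BL6/J mice, 7–9 weeks old, given compound orally 2 h before intravenous LPA 100 μg/mouse (in 0.1% fatty acid-free BSA). Killed 3 min after LPA; EDTA plasma histamine measured by ELISA and plasma drug levels by LC/MS. n = 5–8 mice, mean ± SEM; one-way ANOVA with Dunnett's test versus LPA vehicle control.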
(In general: ELISA stands for enzyme-linked immunosorbent assay.)

Series [8] concerns the target T1, Lysophosphatidic acid receptor 1. Nature of the series: Antagonist activity at LPA1 in human lung fibroblasts assessed as inhibition of LPA-induced contraction after 18 hrs by 3D collagen gel contraction assay. In kind it is functional. In outline:
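NHLFs (healthy nonsmoking donors, passages 5–9) at 2.5 × 10⁵ cells/well, mixed 1:4 with collagen lattice; gels polymerized 2 h at 37 °C, then basal medium with 0.1% FBS, 0.1% fatty acid-free BSA and vehicle or antagonist added. Gels detached, LPA (18:1) 15 μM added; after 18 h, contraction quantified by gel disc weight.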

The structures appear in SMILES notation. The source made the active and inactive calls. The calls are words filed in the database; no cut-off is given here.

T1 sequence (Q92633 whole entry): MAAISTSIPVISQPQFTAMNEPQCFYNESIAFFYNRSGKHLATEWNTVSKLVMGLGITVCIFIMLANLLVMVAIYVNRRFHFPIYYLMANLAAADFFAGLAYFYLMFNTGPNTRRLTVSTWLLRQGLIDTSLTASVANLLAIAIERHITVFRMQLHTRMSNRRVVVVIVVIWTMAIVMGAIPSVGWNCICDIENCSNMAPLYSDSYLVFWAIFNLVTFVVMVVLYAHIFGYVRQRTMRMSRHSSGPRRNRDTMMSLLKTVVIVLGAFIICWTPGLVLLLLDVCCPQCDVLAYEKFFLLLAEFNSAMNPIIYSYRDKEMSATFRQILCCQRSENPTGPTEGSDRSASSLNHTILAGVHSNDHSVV
Voltage-gated inwardly rectifying potassium channel KCNH2, sequence (Q12809 whole entry): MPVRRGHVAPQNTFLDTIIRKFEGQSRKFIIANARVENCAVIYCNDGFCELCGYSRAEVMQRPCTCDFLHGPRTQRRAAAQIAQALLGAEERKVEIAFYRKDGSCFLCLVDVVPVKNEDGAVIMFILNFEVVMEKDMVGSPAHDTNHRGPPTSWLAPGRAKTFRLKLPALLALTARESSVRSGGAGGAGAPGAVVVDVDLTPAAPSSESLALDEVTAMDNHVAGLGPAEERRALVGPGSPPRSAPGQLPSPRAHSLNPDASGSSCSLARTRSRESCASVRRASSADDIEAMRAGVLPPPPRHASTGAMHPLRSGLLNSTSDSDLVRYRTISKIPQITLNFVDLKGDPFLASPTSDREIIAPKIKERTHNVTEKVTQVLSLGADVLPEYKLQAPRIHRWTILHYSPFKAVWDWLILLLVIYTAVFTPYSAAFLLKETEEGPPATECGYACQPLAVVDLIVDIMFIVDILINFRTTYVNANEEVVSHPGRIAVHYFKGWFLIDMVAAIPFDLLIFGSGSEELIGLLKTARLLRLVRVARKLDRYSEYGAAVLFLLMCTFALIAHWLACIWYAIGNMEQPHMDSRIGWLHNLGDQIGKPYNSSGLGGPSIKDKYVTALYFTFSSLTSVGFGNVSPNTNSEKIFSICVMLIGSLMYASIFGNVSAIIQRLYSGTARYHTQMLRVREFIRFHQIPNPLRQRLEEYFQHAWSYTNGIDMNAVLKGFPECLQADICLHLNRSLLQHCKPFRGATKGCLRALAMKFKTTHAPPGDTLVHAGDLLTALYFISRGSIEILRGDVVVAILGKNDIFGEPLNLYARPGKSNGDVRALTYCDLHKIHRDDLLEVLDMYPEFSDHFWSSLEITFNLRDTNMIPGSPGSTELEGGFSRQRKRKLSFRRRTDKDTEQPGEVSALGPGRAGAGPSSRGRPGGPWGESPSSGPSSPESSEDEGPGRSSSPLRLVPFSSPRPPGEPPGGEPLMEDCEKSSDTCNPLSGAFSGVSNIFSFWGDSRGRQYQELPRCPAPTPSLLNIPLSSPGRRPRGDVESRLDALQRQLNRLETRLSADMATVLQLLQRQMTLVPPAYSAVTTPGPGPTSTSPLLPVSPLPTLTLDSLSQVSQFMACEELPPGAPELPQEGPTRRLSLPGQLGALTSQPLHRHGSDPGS

One may read the IC50 as the midpoint of a concentration-inhibition curve. For the compound `C[C@@H](OC(=O)Nc1c(-c2ccc(-c3ccc(C4(C(=O)O)CC4)cc3)cc2)cnn1C)c1cccc(C(F)(F)F)c1`, the “inhibition (INH)” value in [1] and in series [2] was “Not Active” throughout. Further, the IC50 was 0.037 µM in [3] and 0.041 µM in [4].
Usually inhibition stands for the relative decrease from the control value, in per cent. As to `Cc1nnn(-c2ccc(-c3ccc(CC(=O)O)cc3)cc2)c1NC(=O)O[C@H](C)c1ccccc1`, the “inhibition (INH)” value in series [1] and in series [2] was “Not Active” in each case. For the same compound, the inhibition was found to be 3% in series [5] and 41% in series [6].
Regarding `CC(C)[C@@H](C)OC(=O)Nc1c(-c2ccc(-c3ccc(C4(C(=O)O)CC4)cc3)cc2)nnn1C`, the “inhibition (INH)” value in series [1] and in [2] was “Not Active” throughout. Further, in series [5], the inhibition turned out to be 24%. Moreover, half-maximal inhibition in series [3] (IC50) required 0.02 µM.
As to `CC(OC(=O)Nc1c(-c2ccccc2)cnn1C)c1ccccc1Cl` (racemic), the “inhibition (INH)” value in [1] and in series [2] was “Not Active” in each case. Besides, the inhibition in series [6] was over 97%. Moreover, in series [7], the IC50 was over 30 µM.
Take `C[C@@H](OC(=O)Nc1nncn1-c1ccc(-c2ccc(C3(C(=O)O)CC3)cc2)cc1)c1ccccc1`: the “inhibition (INH)” value in [1] and in series [2] was “Not Active” throughout. Besides, the values for the inhibition in series [5] and in [6] were 17% and 11%, respectively.
As for `Cc1nnn(-c2ccc(-c3ccc(C4(C(=O)O)CC4)cc3)cc2)c1NC(=O)O[C@H](C)c1ccccc1F`, the “inhibition (INH)” value in [1] and in series [2] was “Not Active” in each case. Moreover, the inhibition in [5] came to 42%. This compound also registered an IC50 in series [3] of 0.021 µM.
With `CC[C@@H](C)OC(=O)Nc1c(-c2ccc(-c3ccc(C4(C(=O)O)CC4)cc3)cc2)cnn1C`, the “inhibition (INH)” value in series [1] and in [2] was “Not Active” each time. In addition, the inhibition in series [5] turned out to be 0%. Also, half-maximal inhibition in [3] (IC50) required 0.048 µM.
For the compound `C[C@@H](OC(=O)Nc1cnnn1-c1ccc(-c2ccc(C3(C(=O)O)CC3)cc2)cc1)c1ccccc1`, the “inhibition (INH)” value in series [1] and in [2] was “Not Active” each time. The inhibition in series [5] was found to be 23%. This compound displayed an IC50 in series [3] of 0.04 µM.
Take `Cc1nnn(-c2ccc(-c3ccc(C4(c5nnn[nH]5)CC4)cc3)cc2)c1NC(=O)O[C@H](C)c1ccccc1`: the “inhibition (INH)” value in series [1] and in series [2] was “Not Active” throughout. Besides, the inhibition in series [5] amounted to 28%. The IC50 came to 0.105 µM in [3] and 0.023 µM in series [4].
Take `Cc1nnn(-c2ccc(-c3ccc(C4(C(=O)O)CC4)cc3)cc2)c1NC(=O)O[C@H](C)c1ccccc1C(F)(F)F`: the “inhibition (INH)” value in series [1] and in series [2] was “Not Active” in each case. Besides, the inhibition in [5] was 55%. The compound further came in with an IC50 in series [3] of 0.077 µM.
Take `CC(OC(=O)Nc1c(-c2ccc(F)cc2)cnn1C)c1ccccc1Cl` (racemic): the “inhibition (INH)” value in series [1] and in series [2] was “Not Active” throughout. Further, the inhibition in series [6] was over 97%. In addition, in [7], the IC50 was over 30 µM.
For `C[C@@H](OC(=O)Nc1c(-c2ccc(-c3ccc(C4(C(=O)O)CC4)cc3)cc2)nnn1C)c1cccc(C(F)(F)F)c1`, the “inhibition (INH)” value in series [1] and in [2] was “Not Active” each time. In addition, the IC50 was determined as 0.074 µM in series [3] and 0.017 µM in series [4].
Take `C[C@@H](OC(=O)Nc1nnn(C)c1-c1ccc(-c2ccc(C3(C(=O)O)CC3)cc2)cc1)c1ccccc1`: the “inhibition (INH)” value in series [1] and in series [2] was “Not Active” in each case. Moreover, the inhibition in series [5] was 10%; in series [6], 12%.
On to `C[C@@H](OC(=O)Nc1c(-c2ccccc2)cnn1C)c1ccccc1`, for which the “inhibition (INH)” value in [1] and in [2] was “Not Active” each time. For the same compound, the inhibition in series [6] was 65%.
As to `CC[C@@H](C)OC(=O)Nc1c(C)nnn1-c1ccc(-c2ccc(C3(C(=O)O)CC3)cc2)cc1`, the “inhibition (INH)” value in series [1] and in [2] was “Not Active” throughout. In series [5], the inhibition was found to be 0%. This compound also registered an IC50 in series [3] of 0.178 µM.
With `Cc1nnn(-c2ccc(-c3ccc(C4(C(=O)O)CC4)cc3)cc2)c1NC(=O)OC(C)C1CCC1` (racemic), the “inhibition (INH)” value in series [1] and in series [2] was “Not Active” in each case. In addition, the inhibition in series [5] is 26%. The compound also displayed an IC50 in series [3] of 0.189 µM.
`Cn1ncc(-c2ccc(-c3ccc(C4(C(=O)O)CC4)cc3)cc2)c1NC(=O)OC1CCC1`: the “inhibition (INH)” value in series [1] and in [2] was “Not Active” each time. Besides, the inhibition in [5] is 13.7%. 0.192 µM corresponded to half-maximal inhibition in [3] (IC50).
For the compound `Cc1nnn(-c2ccc(-c3ccc(C4(C(=O)NS(C)(=O)=O)CC4)cc3)cc2)c1NC(=O)O[C@H](C)c1ccccc1`, the “inhibition (INH)” value in [1] and in [2] was “Not Active” throughout. For the same compound, the inhibition in series [5] was 7%. For the same compound, the IC50 turned out to be 0.06 µM in [3] and 0.032 µM in series [4].
Regarding `CC(C)[C@@H](C)OC(=O)Nc1c(-c2ccc(-c3ccc(C4(C(=O)O)CC4)cc3)cc2)cnn1C`, the “inhibition (INH)” value in [1] and in series [2] was “Not Active” each time. Besides, the inhibition in series [5] amounted to 9%. Also, the IC50 in series [3] was 0.03 µM.
`C[C@@H](OC(=O)Nc1c(-c2ccc(-c3ccc(C4(C(=O)O)CC4)cc3)cc2)cnn1C)c1ccccc1`: the “inhibition (INH)” value in series [1] and in series [2] was “Not Active” in each case. The IC50 in [3] came to 0.0026 µM; in series [4], 0.021 µM.
Consider `Cc1noc(-c2ccc(-c3ccc(CC(=O)O)cc3)cc2)c1NC(=O)O[C@H](C)c1ccccc1`, for which, in the series on Mus musculus, the inhibition entry is “Active”.
Take `Cn1ncc(-c2ccc(-c3ccc(C4(C(=O)O)CC4)cc3)cc2)c1NC(=O)OC1COC1`: the “inhibition (INH)” value in series [1] and in series [2] was “Not Active” in each case. In addition, the inhibition in series [5] and in series [6] was 0% each time.
For `C[C@@H](OC(=O)Nc1c(-c2ccc(-c3ccc(C4(C(=O)NS(C)(=O)=O)CC4)cc3)cc2)nnn1C)c1cccc(C(F)(F)F)c1`, the “inhibition (INH)” value in series [1] and in [2] was “Not Active” each time. The inhibition entry in series [8] is “inactive”. The figures for the IC50 in [3] and in series [4] were 0.331 µM and 0.024 µM, respectively.
For the compound `CCOC(=O)C1(c2ccc(-c3ccc(-c4cnn(C)c4NC(=O)O[C@H](C)c4ccccc4)cc3)cc2)CC1`, the “inhibition (INH)” value in [1] and in series [2] was “Not Active” in each case. In series [6], the inhibition came to 65%.
For the compound `CCc1nnn(-c2ccc(-c3ccc(C4(C(=O)O)CC4)cc3)cc2)c1NC(=O)O[C@H](C)c1ccccc1`, the “inhibition (INH)” value in [1] and in series [2] was “Not Active” in each case. Further, the inhibition in [5] was found to be 63%. The IC50 in series [3] turned out to be 0.016 µM; in series [4] it was 0.042 µM.
Consider `Cc1nnn(-c2ccc(-c3ccc(C4(C(=O)O)CC4)cc3)cc2)c1NC(=O)OC(C)(C)C`, for which the “inhibition (INH)” value in series [1] and in series [2] was “Not Active” in each case. Further, in [5], the inhibition was 0%. Also, in series [3], the IC50 amounted to 1.62 µM.
As to `Cc1nnn(-c2ccc(-c3ccc(C4(C(=O)O)CC4)cc3)cc2)c1NC(=O)O[C@H](C)C(C)C`, the “inhibition (INH)” value in [1] and in [2] was “Not Active” in each case. In addition, the inhibition in [5] was found to be 17%. The IC50 in [3] was 0.06 µM.

The record behind these values is ChEMBL document CHEMBL2176934 (J Med Chem, 2012).
